Laboratory results taken from ChEMBL document CHEMBL3392996, “Non-transpeptidase binding arylthioether β-lactams active against Mycobacterium tuberculosis and Moraxella catarrhalis” (2015).
In brackets after ≈: the same amount, converted by molar mass.

What follows are compounds tested on Mycobacterium tuberculosis (assay: Antimicrobial activity against Mycobacterium tuberculosis H37Rv incubated for 48 hrs by microdilution broth method).
Assay type: functional
For `O=C1CC(Sc2c(F)c(F)c(F)c(F)c2F)N1C(=O)NCc1ccccc1` (racemic), the MIC was greater than 100 µg/mL.
Work on `O=C1CC(Sc2ccc(F)cc2Cl)N1C(=O)NCc1ccccc1` (racemic) yielded an MIC of 25 µg/mL (≈ 68.5 µM).
`O=C1CC(Sc2ccc(F)c(Cl)c2)N1C(=O)NCc1ccccc1` (racemic) was tested, and the MIC was 25 µg/mL (≈ 68.5 µM).
Work on `O=C1CC(Sc2ccc(Cl)cc2Cl)N1C(=O)NCc1ccccc1` (racemic) yielded an MIC of 25 µg/mL (≈ 65.6 µM).
`O=C1CC(Sc2ccc([N+](=O)[O-])cc2)N1C(=O)NCc1ccccc1` (racemic) was tested, and the MIC was 25 µg/mL (≈ 70 µM).
`O=C1CC(Sc2ccccc2C(F)(F)F)N1C(=O)NCc1ccccc1` (racemic) was tested, and the MIC was 125 µg/mL (≈ 329 µM).
`COc1ccccc1SC1CC(=O)N1C(=O)NCc1ccccc1` (racemic) was tested, and the MIC was 125 µg/mL (≈ 365 µM).
`COc1cccc(SC2CC(=O)N2C(=O)NCc2ccccc2)c1` (racemic) was tested, and the MIC was 100 µg/mL (≈ 292 µM).
Compound `COc1ccc(SC2CC(=O)N2C(=O)NCc2ccccc2)cc1` (racemic) has an MIC of 125 µg/mL (≈ 365 µM).
In the case of `COc1ccc(OC)c(SC2CC(=O)N2C(=O)NCc2ccccc2)c1` (racemic), the MIC is reported as 50 µg/mL (≈ 134 µM).
`COc1ccc(SC2CC(=O)N2C(=O)NCc2ccccc2)cc1OC` (racemic) gave an MIC of 250 µg/mL (≈ 671 µM).
With `O=C1CC(Sc2cccs2)N1C(=O)NCc1ccccc1` (racemic) the MIC was 6.25 µg/mL (≈ 19.6 µM).
Compound `CSc1ccc(SC2CC(=O)N2C(=O)NCc2ccccc2)cc1` (racemic) has an MIC greater than 100 µg/mL.
`O=C1CC(Sc2cccc3ccccc23)N1C(=O)NCc1ccccc1` (racemic) gave an MIC greater than 100 µg/mL.
Work on `O=C1CC(Oc2ccc([N+](=O)[O-])cc2)N1C(=O)NCc1ccccc1` (racemic) yielded an MIC of 250 µg/mL (≈ 732 µM).

The compounds below were run on Moraxella catarrhalis (assay: Bactericidal activity against Moraxella catarrhalis clinical isolates incubated for 48 hrs by microdilution broth method and standard plating method).
Assay type: functional
Outline: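 Broth microdilution in Mueller-Hinton broth, 2-fold series from 500 to 15.6 μg/ml, with DMSO-only controls, 37 °C for 48 h. Wells showing no growth were plated (10 μL) on MH agar. MBC was the lowest concentration giving no growth on plating. Run in quadruplicate.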
For `O=C1CC(Sc2c(F)c(F)c(F)c(F)c2F)N1C(=O)NCc1ccccc1` (racemic), the MBC was 6.25 µg/mL (≈ 15.5 µM).
In the case of `O=C1CC(Sc2ccc(F)cc2Cl)N1C(=O)NCc1ccccc1` (racemic), the MBC is reported as 25 µg/mL (≈ 68.5 µM).
With `O=C1CC(Sc2ccc(F)c(Cl)c2)N1C(=O)NCc1ccccc1` (racemic) the MBC was 6.25 µg/mL (≈ 17.1 µM).
With `O=C1CC(Sc2ccc(Cl)cc2Cl)N1C(=O)NCc1ccccc1` (racemic) the MBC was 6.25 µg/mL (≈ 16.4 µM).
`O=C1CC(Sc2ccc([N+](=O)[O-])cc2)N1C(=O)NCc1ccccc1` (racemic) showed an MBC of 25 µg/mL (≈ 70 µM).
Work on `O=C1CC(Sc2ccccc2C(F)(F)F)N1C(=O)NCc1ccccc1` (racemic) yielded an MBC of 25 µg/mL (≈ 65.7 µM).
For `COc1ccccc1SC1CC(=O)N1C(=O)NCc1ccccc1` (racemic), the MBC was 200 µg/mL (≈ 584 µM).
`COc1cccc(SC2CC(=O)N2C(=O)NCc2ccccc2)c1` (racemic) gave an MBC of 200 µg/mL (≈ 584 µM).
`COc1ccc(SC2CC(=O)N2C(=O)NCc2ccccc2)cc1` (racemic) showed an MBC of 200 µg/mL (≈ 584 µM).
Work on `COc1ccc(OC)c(SC2CC(=O)N2C(=O)NCc2ccccc2)c1` (racemic) yielded an MBC of 200 µg/mL (≈ 537 µM).
Work on `COc1ccc(SC2CC(=O)N2C(=O)NCc2ccccc2)cc1OC` (racemic) yielded an MBC greater than 200 µg/mL.
For `O=C1CC(Sc2cccs2)N1C(=O)NCc1ccccc1` (racemic), the MBC was 100 µg/mL (≈ 314 µM).
`O=C1CC(Sc2cccc3ccccc23)N1C(=O)NCc1ccccc1` (racemic) was tested, and the MBC was greater than 200 µg/mL.
With `O=C1CC(Oc2ccc([N+](=O)[O-])cc2)N1C(=O)NCc1ccccc1` (racemic) the MBC was 6.25 µg/mL (≈ 18.3 µM).

The compounds below were run on Moraxella catarrhalis (assay: Antimicrobial activity against Moraxella catarrhalis clinical isolates incubated for 48 hrs by microdilution broth method).
Assay type: functional
Outline: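 Stocks in DMSO were diluted at least 10-fold into Mueller-Hinton broth, then 2-fold serially diluted in MH from 500 to 15.6 μg/ml. Bacteria were added, with DMSO-only dilution controls, and incubated at 37 °C for 48 h. Growth was scored at 24 and 48 h. MIC was the lowest concentration with no growth. Run in quadruplicate.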
For `O=C1CC(Sc2c(F)c(F)c(F)c(F)c2F)N1C(=O)NCc1ccccc1` (racemic), the MIC was 3.1 µg/mL (≈ 7.7 µM).
With `O=C1CC(Sc2ccc(F)cc2Cl)N1C(=O)NCc1ccccc1` (racemic) the MIC was 12.5 µg/mL (≈ 34.3 µM).
For `O=C1CC(Sc2ccc(F)c(Cl)c2)N1C(=O)NCc1ccccc1` (racemic), the MIC was 6.25 µg/mL (≈ 17.1 µM).
With `O=C1CC(Sc2ccc(Cl)cc2Cl)N1C(=O)NCc1ccccc1` (racemic) the MIC was 3.13 µg/mL (≈ 8.21 µM).
`O=C1CC(Sc2ccc([N+](=O)[O-])cc2)N1C(=O)NCc1ccccc1` (racemic) showed an MIC of 3.12 µg/mL (≈ 8.74 µM).
With `O=C1CC(Sc2ccccc2C(F)(F)F)N1C(=O)NCc1ccccc1` (racemic) the MIC was 25 µg/mL (≈ 65.7 µM).
Compound `COc1ccccc1SC1CC(=O)N1C(=O)NCc1ccccc1` (racemic) has an MIC of 200 µg/mL (≈ 584 µM).
`COc1cccc(SC2CC(=O)N2C(=O)NCc2ccccc2)c1` (racemic) was tested, and the MIC was 200 µg/mL (≈ 584 µM).
Work on `COc1ccc(SC2CC(=O)N2C(=O)NCc2ccccc2)cc1` (racemic) yielded an MIC of 200 µg/mL (≈ 584 µM).
In the case of `COc1ccc(OC)c(SC2CC(=O)N2C(=O)NCc2ccccc2)c1` (racemic), the MIC is reported as 100 µg/mL (≈ 268 µM).
`COc1ccc(SC2CC(=O)N2C(=O)NCc2ccccc2)cc1OC` (racemic) was tested, and the MIC was 200 µg/mL (≈ 537 µM).
`O=C1CC(Sc2cccs2)N1C(=O)NCc1ccccc1` (racemic) showed an MIC of 50 µg/mL (≈ 157 µM).
`O=C1CC(Sc2cccc3ccccc23)N1C(=O)NCc1ccccc1` (racemic) gave an MIC of 200 µg/mL (≈ 552 µM).
With `O=C1CC(Oc2ccc([N+](=O)[O-])cc2)N1C(=O)NCc1ccccc1` (racemic) the MIC was 6.25 µg/mL (≈ 18.3 µM).
